The text below walks through data of BindingDB's records for doi:10.1021/jm00151a016 (1986).

In one test the target is Vasopressin V2 receptor (Bos taurus, UniProt P48044). In words: ChEBML_214690. An excerpt: Binding affinity against plasma membrane from bovine kidney inner medulla using [3H]AVP as a radioligand
Test [1] addresses Vasopressin V1a/V1b receptor (Rattus norvegicus, UniProt P30560+P48974). Put plainly: Binding affinity against plasma membrane from rat liver using [3H]-AVP as a radioligand. In a few lines:
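Competition binding with [3H]AVP to plasma membranes, 30 min incubation; for rat liver membranes the standard medium included bacitracin (1 mg/mL). Apparent KD and slope factor b from weighted nonlinear least-squares fit of displacement curves to logistic curves; [3H]AVP parameters from direct binding. Mean ±SE of two experiments.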

Positions of bridges follow the written chain, without caps; N, C: chain ends. Non-standard residues stand in square brackets, D forms with d. Residues, ends and D or L forms follow the SMILES beside them. NMeA = CN[C@@H](C)C(=O)O; Sar = CNCC(=O)O

Usually Kd stands for a measure of binding affinity in units of concentration. A higher Kd goes with weaker binding.

Sequence of Vasopressin V1a/V1b receptor (P30560 whole entry): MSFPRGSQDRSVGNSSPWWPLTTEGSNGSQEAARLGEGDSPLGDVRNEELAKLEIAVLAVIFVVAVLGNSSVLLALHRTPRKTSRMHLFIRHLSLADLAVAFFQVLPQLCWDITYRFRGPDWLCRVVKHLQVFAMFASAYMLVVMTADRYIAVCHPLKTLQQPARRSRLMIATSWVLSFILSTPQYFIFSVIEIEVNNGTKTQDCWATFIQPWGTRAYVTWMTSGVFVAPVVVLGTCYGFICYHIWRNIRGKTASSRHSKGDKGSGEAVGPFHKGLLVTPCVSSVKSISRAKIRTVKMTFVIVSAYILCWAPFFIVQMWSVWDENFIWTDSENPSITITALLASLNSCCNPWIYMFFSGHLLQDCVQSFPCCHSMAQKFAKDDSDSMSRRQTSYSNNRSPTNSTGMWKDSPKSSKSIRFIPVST
Sequence of Vasopressin V1a/V1b receptor (P48974 whole entry): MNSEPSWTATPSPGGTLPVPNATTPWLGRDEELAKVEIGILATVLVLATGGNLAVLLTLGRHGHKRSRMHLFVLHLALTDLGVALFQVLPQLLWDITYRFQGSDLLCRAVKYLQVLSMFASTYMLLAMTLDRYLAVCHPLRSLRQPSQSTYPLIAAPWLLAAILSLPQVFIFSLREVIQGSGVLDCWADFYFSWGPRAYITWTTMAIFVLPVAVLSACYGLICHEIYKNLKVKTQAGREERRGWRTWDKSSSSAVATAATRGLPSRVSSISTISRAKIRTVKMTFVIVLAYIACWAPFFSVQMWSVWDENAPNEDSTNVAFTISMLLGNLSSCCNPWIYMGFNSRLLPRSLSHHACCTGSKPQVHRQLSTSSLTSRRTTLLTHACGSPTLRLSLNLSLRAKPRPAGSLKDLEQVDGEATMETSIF
Sequence of Vasopressin V2 receptor (P48044 whole entry): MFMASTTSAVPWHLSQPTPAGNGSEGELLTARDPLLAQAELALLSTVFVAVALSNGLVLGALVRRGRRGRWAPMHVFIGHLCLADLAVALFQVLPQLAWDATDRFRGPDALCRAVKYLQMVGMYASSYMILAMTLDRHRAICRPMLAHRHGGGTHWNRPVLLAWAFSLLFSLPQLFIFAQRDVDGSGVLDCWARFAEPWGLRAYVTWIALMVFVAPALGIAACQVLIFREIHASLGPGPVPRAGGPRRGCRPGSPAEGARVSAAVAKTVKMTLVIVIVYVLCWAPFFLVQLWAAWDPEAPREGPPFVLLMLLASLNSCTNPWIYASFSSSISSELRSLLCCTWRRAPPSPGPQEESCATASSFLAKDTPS

Take `CC(C)[C@@H]1NC(=O)[C@H](Cc2ccccc2)NC(=O)[C@H](Cc2ccc(O)cc2)NC(=O)[C@@H](N)CSSC[C@@H](C(=O)N(C)CC(=O)N[C@@H](CCCNC(=N)N)C(=O)NCC(N)=O)NC(=O)[C@H](CC(N)=O)NC1=O` (H-CYFVNC[Sar]RG-NH2; disulfide 1-6): the Kd was found to be 9.4 nM on Vasopressin V2 receptor and 110 nM in test [1].

`C[C@@H](C(=O)N[C@@H](CCCN=C(N)N)C(=O)NCC(N)=O)N(C)C(=O)[C@@H]1CSSC[C@H](N)C(=O)N[C@@H](Cc2ccccc2)C(=O)N[C@@H](Cc2ccccc2)C(=O)N[C@@H](CCC(N)=O)C(=O)N[C@@H](CC(N)=O)C(=O)N1` (H-CFFQNC[NMeA]RG-NH2; disulfide 1-6) showed a Kd in test [1] of 110 nM. `CC(C)[C@H]1NC(=O)[C@H](Cc2ccccc2)NC(=O)[C@@H](Cc2ccc(O)cc2)NC(=O)CCSSC[C@@H](C(=O)N(C)[C@@H](C)C(=O)N[C@@H](CCCN=C(N)N)C(=O)NCC(N)=O)NC(=O)[C@H](CC(N)=O)NC1=O` came in with a Kd at Vasopressin V2 receptor of 9.4 nM.
